The values that follow come from ChEMBL document CHEMBL1287782, “Design, synthesis, and characterization of BK channel openers based on oximation of abietane diterpene derivatives” (Bioorg Med Chem, 2010).

Each structure is given as a SMILES string.

The assay deals with Calcium-activated potassium channel subunit alpha-1 (Homo sapiens) (UniProt Q12791). The experiment in a line: Activation of human BK alpha channel expressed in CHO-K1 cells assessed as ionic current at 30 uM by patch clamp electrophysiological assay relative to control. Format: cell-based. A digest of the protocol: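 Automated population patch clamp (64-hole PPC) on CHO-K1 cells stably expressing hBKα. Internal (mM): 140 KCl, 1.0 MgCl2, 20 HEPES, pH 7.25–7.3. External (mM): 137 NaCl, 4.0 KCl, 1.0 MgCl2, 2.0 CaCl2, 10 glucose, 20 HEPES, pH 7.4. Cells suspended in external solution with 20 µM BAPTA-AM before loading. Step to +100 mV from holding potential; current at 30 µM compound as % of drug-free control; n = 8.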
Calcium-activated potassium channel subunit alpha-1 (Homo sapiens), sequence (Q12791 whole entry): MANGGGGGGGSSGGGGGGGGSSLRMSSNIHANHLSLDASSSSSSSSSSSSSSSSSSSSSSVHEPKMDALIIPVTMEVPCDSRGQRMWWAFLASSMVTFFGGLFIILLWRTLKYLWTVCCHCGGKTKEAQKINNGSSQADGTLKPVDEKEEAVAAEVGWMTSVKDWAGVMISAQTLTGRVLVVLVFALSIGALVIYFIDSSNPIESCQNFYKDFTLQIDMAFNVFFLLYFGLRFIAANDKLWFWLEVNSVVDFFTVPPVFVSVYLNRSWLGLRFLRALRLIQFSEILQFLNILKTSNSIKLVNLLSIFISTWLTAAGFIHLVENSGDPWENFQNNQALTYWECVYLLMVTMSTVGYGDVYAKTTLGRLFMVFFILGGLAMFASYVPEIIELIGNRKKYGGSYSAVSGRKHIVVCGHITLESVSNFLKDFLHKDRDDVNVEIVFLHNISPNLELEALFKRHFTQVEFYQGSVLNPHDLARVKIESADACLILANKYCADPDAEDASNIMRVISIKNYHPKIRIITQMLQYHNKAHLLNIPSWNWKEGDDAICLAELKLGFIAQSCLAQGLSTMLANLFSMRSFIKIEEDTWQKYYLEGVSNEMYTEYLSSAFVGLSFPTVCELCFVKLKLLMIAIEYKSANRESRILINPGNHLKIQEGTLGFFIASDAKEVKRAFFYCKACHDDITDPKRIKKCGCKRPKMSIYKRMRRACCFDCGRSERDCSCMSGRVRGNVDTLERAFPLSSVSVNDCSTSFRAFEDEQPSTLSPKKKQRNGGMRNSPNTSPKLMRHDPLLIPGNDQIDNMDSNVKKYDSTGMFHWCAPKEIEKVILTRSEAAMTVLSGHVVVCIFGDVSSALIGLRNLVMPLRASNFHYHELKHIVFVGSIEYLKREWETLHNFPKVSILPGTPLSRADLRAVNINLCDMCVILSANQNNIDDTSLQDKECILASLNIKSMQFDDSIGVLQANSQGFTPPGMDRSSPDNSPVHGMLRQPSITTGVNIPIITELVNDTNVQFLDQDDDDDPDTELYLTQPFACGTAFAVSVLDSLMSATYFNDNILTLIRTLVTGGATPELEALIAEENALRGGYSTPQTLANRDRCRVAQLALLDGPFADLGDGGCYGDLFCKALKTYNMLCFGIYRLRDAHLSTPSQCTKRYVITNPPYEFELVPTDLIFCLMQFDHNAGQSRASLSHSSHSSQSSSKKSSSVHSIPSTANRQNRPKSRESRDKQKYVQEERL
Regarding `CCCO/N=C1\C[C@H]2[C@](C)(C(=O)O)CCC[C@]2(C)c2cc(Cl)c(C(C)C)c(Cl)c21`, the Activity was found to be 192%.
As to `CC(C)c1c(Cl)cc2c(c1Cl)/C(=N/OCC1CC1)C[C@H]1[C@](C)(C(=O)O)CCC[C@]21C`, the Activity turned out to be 181%.
As for `CC(C)c1c(Cl)cc2c(c1Cl)/C(=N/OCc1ccccc1)C[C@H]1[C@](C)(C(=O)O)CCC[C@]21C`, the Activity amounted to 151%.
Take `CC(C)c1ccc2c(c1)/C(=N/OCc1ccccc1)C[C@H]1[C@](C)(C(=O)O)CCC[C@]21C`: the Activity came out at 123%.
For `CO/N=C1\C[C@H]2[C@](C)(C(=O)O)CCC[C@]2(C)c2c(Cl)c(Cl)c(C(C)C)c(Cl)c21` the value was 235%.
With `C=CCO/N=C1\C[C@H]2[C@](C)(C(=O)O)CCC[C@]2(C)c2ccc(C(C)C)cc21`, the Activity was 182%.
On to `CO/N=C1/c2ccc(OCCCc3ccccc3)cc2[C@@]2(C)CCC[C@](C)(C(=O)O)[C@@H]2C1O` (some centres not stated), for which the Activity is 125%.
For `C=CCO/N=C1\C[C@H]2[C@](C)(C(=O)O)CCC[C@]2(C)c2cc(Cl)c(C(C)C)c(Cl)c21` the value was 297%; for `CC(C)c1c(Cl)cc2c(c1Cl)C(=O)C[C@H]1[C@](C)(C(=O)O)CCC[C@]21C`, 124%; for `C[C@]1(C(=O)O)CCC[C@]2(C)c3cc(OCCCc4ccccc4)ccc3/C(=N/O)C[C@@H]12`, 134%.
As for `CC(C)c1ccc2c(c1)C(=O)C[C@H]1[C@](C)(C(=O)O)CCC[C@]21C`, the Activity stood at 100%.
Turning to `CO/N=C1\C[C@H]2[C@](C)(C(=O)O)CCC[C@]2(C)c2cc(Br)c(C(C)C)cc21`, the Activity was 216%.
Take `C#CCO/N=C1\C[C@H]2[C@](C)(C(=O)O)CCC[C@]2(C)c2ccc(C(C)C)cc21`: the Activity is 142%.
With `CC(C)c1c(Cl)cc2c(c1Cl)/C(=N/OCC1CCCCC1)C[C@H]1[C@](C)(C(=O)O)CCC[C@]21C`, the Activity turned out to be 129%.
Turning to `CC(C)c1c(Cl)c(Cl)c2c(c1Cl)/C(=N/O)C[C@H]1[C@](C)(C(=O)O)CCC[C@]21C`, the Activity is 229%.
For `C=CCO/N=C1\C[C@H]2[C@](C)(C(=O)O)CCC[C@]2(C)c2cc(Br)c(C(C)C)cc21`, the Activity was found to be 237%.
Consider `C[C@]1(C(=O)O)CCC[C@]2(C)c3cc(OCCCc4ccccc4)ccc3/C(=N/OCc3ccccc3)C[C@@H]12`, for which the Activity turned out to be 152%.
For `CC(C)CCO/N=C1\C[C@H]2[C@](C)(C(=O)O)CCC[C@]2(C)c2cc(Cl)c(C(C)C)c(Cl)c21`, the Activity is 145%.
Consider `C=CCO/N=C1\C[C@H]2[C@@](C)(C(=O)O)CCC[C@]2(C)c2cc(OCCCc3ccccc3)ccc21`, for which the Activity stood at 160%.
On to `CC(C)O/N=C1\C[C@H]2[C@](C)(C(=O)O)CCC[C@]2(C)c2cc(Cl)c(C(C)C)c(Cl)c21`, for which the Activity was 184%.
With `CC(C)c1cc2c(cc1Br)[C@@]1(C)CCC[C@@](C)(C(=O)O)[C@@H]1CC2=O`, the Activity is 166%.
As for `CC(C)c1c(Cl)cc2c(c1Cl)/C(=N/O)C[C@H]1[C@](C)(C(=O)O)CCC[C@]21C`, the Activity stood at 137%.
For the compound `CC(C)c1cc2c(cc1Br)[C@@]1(C)CCC[C@@](C)(C(=O)O)[C@@H]1C/C2=N\O`, the Activity came to 162%.
As to `CO/N=C1\C[C@H]2[C@](C)(C(=O)O)CCC[C@]2(C)c2cc(Cl)c(C(C)C)c(Cl)c21`, the Activity came out at 213%.
`CC(C)c1ccc2c(c1)/C(=N/OCCCc1ccccc1)C[C@H]1[C@](C)(C(=O)O)CCC[C@]21C`: the Activity was found to be 143%.
As for `CC(C)=CCO/N=C1\C[C@H]2[C@](C)(C(=O)O)CCC[C@]2(C)c2cc(Cl)c(C(C)C)c(Cl)c21`, the Activity was 126%.
Consider `C[C@]1(C(=O)O)CCC[C@]2(C)c3cc(OCCCc4ccccc4)ccc3/C(=N/OCCCc3ccccc3)C[C@@H]12`, for which the Activity came out at 134%.
Take `C#CCO/N=C1\C[C@H]2[C@@](C)(C(=O)O)CCC[C@]2(C)c2cc(OCCCc3ccccc3)ccc21`: the Activity was 166%.
`C[C@]1(C(=O)O)CCC[C@]2(C)c3cc(OCCCc4ccccc4)ccc3/C(=N/OCCCc3ccccc3)C(O)[C@@H]12` (some centres not stated): the Activity came to 107%.
Consider `CO/N=C1\C[C@H]2[C@@](C)(C(=O)O)CCC[C@]2(C)c2cc(O)ccc21`, for which the Activity was determined as 103%.
Take `C#CCO/N=C1\C[C@H]2[C@](C)(C(=O)O)CCC[C@]2(C)c2cc(Cl)c(C(C)C)c(Cl)c21`: the Activity stood at 261%.
With `CCCCCCCO/N=C1\C[C@H]2[C@](C)(C(=O)O)CCC[C@]2(C)c2cc(Cl)c(C(C)C)c(Cl)c21`, the Activity was 111%.
In the case of `CC(C)=CCO/N=C1\C[C@H]2[C@@](C)(C(=O)O)CCC[C@]2(C)c2cc(OCCCc3ccccc3)ccc21`, the Activity was 138%.
In the case of `CCO/N=C1\C[C@H]2[C@](C)(C(=O)O)CCC[C@]2(C)c2cc(Cl)c(C(C)C)c(Cl)c21`, the Activity came out at 212%.
Next, `CC(C)c1ccc2c(c1)/C(=N/O)C[C@H]1[C@](C)(C(=O)O)CCC[C@]21C`: 121%; `CO/N=C1\C[C@H]2[C@](C)(C(=O)O)CCC[C@]2(C)c2ccc(C(C)C)cc21`: 153%; `CO/N=C1\C[C@H]2[C@@](C)(C(=O)O)CCC[C@]2(C)c2cc(OCCCc3ccccc3)ccc21`: 151%.
